Assay outcomes from PubChem.
DENV2 CPE = DENV2-induced cell death inhibition; DENV2-infected cells, cytopathic effect rescue, plate reader; CPE inhibition, % at 9.99 µM; 1.7% of 350,000 active; AID 651640; in the data active = CPE inhibition above about 20%, passing the limit was not always enough; tested in BHK-21 cells;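 also: 0% = median of neutral control wells and 100% = median of positive control wells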
XiGFP reactiv = reactivates the inactive X chromosome in mouse fibroblasts. XiGFP mouse fibroblasts, % GFP-positive cells imaging, 3 d; cells co-treated with 5-aza-dC sensitizer; scaled so ellipticine positive control = 100%. activation, % at 7.58 µM. 0.055% of 360,000 active;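 active = mean normalized replicate activation at least 10% and every replicate at or above 10%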;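 also: 0% = median of on-plate neutral control wells and 100% = ellipticine 6 µM median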
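System: 68-5-11 XiGFP fibroblast line | Buffer or medium: DMEM containing 5-aza-dC | Compound: Single point | Times: Compounds 3 days, fix/stain 15 min at room temperature | Benchmarks: Positive control ellipticine, 6 µM final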
Cneo AK release = Cryptococcus neoformans lysis via adenylate kinase release; lysis activity, % at 15 µM; 0.2% of 360,000 active; C. neoformans lysis, adenylate kinase release luminescence, 4 h; normalised: neutral wells 0, clomiphene wells 100;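 active = mean lysis activity across replicates of at least 80%, whatever share of replicates individually reach that level; inactive = mean lysis activity below 80%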
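read-out = cell lysis signal | test system = log-phase Cryptococcus neoformans yeast cells | input = cells at 5 × 10^6 per mL | medium = fresh YPD growth medium | signal = luminescent adenylate kinase detection reagent | timing = 4 h at 37 °C static, read 1 h later | dosing = single dose | controls = Clomiphene as positive lysis control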
C2C12 statin = suppressors of simvastatin-induced myotoxicity in C2C12 myotubes; ATP luminescence, 48 h; scaled: DMSO 0, geranylgeraniol control 100; rescue of ATP level, % at 7.49 µM; 0.78% of 330,000 active;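 active = mean ATP rescue above about 67%, or every replicate alone reaching that limit, limit read from the data, passing the limit was not always enough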;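 also: myotubes were challenged with 10 µM simvastatin during compound exposure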
Active calls of the source: *; ? = inconclusive; nt = no result shown. Sampled rows, rich in hits. Any-hit rate of the full collection: about 2.1%.

SMILES	DENV2 CPE	XiGFP reactiv	Cneo AK release	C2C12 statin
Cc1ccc(-c2ccc3c(c2)O[C@@H](CN(C)C(=O)Nc2ccc(F)cc2)[C@H](C)CN([C@@H](C)CO)S3(=O)=O)cc1	-6	-1	1	-14
COCCNC(=O)C[C@@H]1C[C@H]2c3cc(NC(=O)Nc4ccc(OC)cc4)ccc3O[C@H]2[C@@H](CO)O1	114*	1	-5	6
O=C1CCC/C=C/C[C@H](CC(=O)N(CCO)Cc2ccccc2)C(=O)N[C@@H](Cc2ccccc2)CO1	25*	0	0	-1
CCCNC(=O)[C@H]1[C@H](CO)[C@H]2Cn3c(ccc(-c4cccc(OC)c4)c3=O)[C@H]2N1Cc1nccs1	-5	0	nt	nt
Cc1ccc(S(=O)(=O)N[C@H]2C=C[C@@H](CC(=O)NCc3ccncn3)O[C@@H]2CO)cc1	-3	1	2	1
CO[C@H]1CN(C)C(=O)c2ccc(NS(=O)(=O)c3ccccc3C)cc2OC[C@@H](C)N(C)C[C@@H]1C	0	0	1	8
C[C@H](CO)N1C[C@H](C)[C@@H](CN(C)Cc2ccc(Cl)c(Cl)c2)Oc2ccc(NC(=O)C3CCCCC3)cc2CC1=O	?	0	-2	132*
Cn1c(SCC(=O)c2cc3ccccc3o2)nnc1-c1ccccc1	67*	0	-7	5
O=C(NCC1CCCO1)c1ccc(Cl)c(F)c1F (stereo unspecified)	nt	nt	0	84*
C[C@@H]1CN([C@H](C)CO)C(=O)c2cccc(N(C)C)c2O[C@H]1CN(C)Cc1ccc(-c2ccccc2)cc1	5	0	2	-11
CC(C)NC(=O)N1CC2(C1)[C@@H](c1ccccc1)[C@H](CO)N2C(=O)C1CCCCC1	2	0	nt	nt
CC(C)NC(=O)Nc1ccc2c(c1)CC(=O)N([C@@H](C)CO)C[C@@H](C)[C@@H](CN(C)S(=O)(=O)c1ccc(Cl)cc1)O2	3	0	102*	-19
Cc1onc(-c2ccccc2)c1C(=O)OCC(=O)Nc1ccc2c(c1)OCO2	nt	nt	0	102*
CS(=O)(=O)N(Cc1ccc(F)cc1)Cc1nc2ccccc2c(=O)[nH]1	nt	nt	2	99*
COc1cc(C(=O)OCCn2c(=O)c3c(ncn3CCN(C)C)n(C)c2=O)cc(OC)c1OC	25*	0	-4	nt
COc1ccccc1S(=O)(=O)N[C@@H]1CC[C@H](CCn2cc(C3CC3)nn2)O[C@H]1CO	2	2	-2	-2
CCCC(=O)Nc1ccc2c(c1)OC[C@@H](C)N(CCc1ccccc1)C[C@@H](C)[C@@H](OC)CN(C)C2=O	nt	0	nt	15
Cc1ccc(S(=O)(=O)N(C)C[C@H]2OCCCC[C@H](C)Oc3ccc(NC(=O)c4ccccc4)cc3C(=O)N([C@@H](C)CO)C[C@@H]2C)cc1	-1	0	9	nt
C[C@@H]1CN([C@@H](C)CO)C(=O)Cc2cc(NC(=O)Cn3cnnn3)ccc2O[C@@H]1CN(C)C(=O)Nc1ccc2c(c1)OCO2	23*	0	1	11
C[C@@H]1CN([C@@H](C)CO)C(=O)c2cccc(NS(C)(=O)=O)c2O[C@H]1CN(C)Cc1ccc(-c2ccccc2)cc1	-7	0	5	-16
Cc1ccc(S(=O)(=O)Nc2ccc3c(c2)C(=O)N([C@@H](C)CO)C[C@@H](C)[C@H](CN(C)S(=O)(=O)c2cn(C)cn2)OCCCC[C@@H](C)O3)cc1	21*	0	-2	nt
O=S(=O)(NCC[C@H]1CC[C@H](NS(=O)(=O)c2cccc(F)c2)[C@@H](CO)O1)c1cccc(F)c1	7	0	nt	nt
CCC(=O)NCCc1nc2ccccc2n1CC(=O)c1ccccc1	76*	0	-1	15
COc1ccc(NC(=O)Nc2ccc3c(c2)CC(=O)N([C@H](C)CO)C[C@H](C)[C@@H](CN(C)S(=O)(=O)c2ccc(F)cc2)O3)cc1	-3	15*	-4	-71
C[C@H]1CN([C@@H](C)CO)C(=O)c2cccc(NS(=O)(=O)c3ccc(Cl)cc3)c2O[C@@H]1CN(C)Cc1ccc(C(=O)Nc2ccccc2N)cc1	21*	-1	nt	nt
SMILES	DENV2 CPE	XiGFP reactiv	Cneo AK release	C2C12 statin
Cc1noc(C)c1NC(=O)N(C)C[C@H]1Oc2ccc(NC(=O)Cc3ccccc3)cc2CC(=O)N([C@@H](C)CO)C[C@H]1C	54*	-1	-1	-6
CCOc1cccc(N2C(=O)CC(NCc3ccc(S(N)(=O)=O)cc3)C2=O)c1 (stereo unspecified)	nt	nt	2	78*
CN1c2ccc(-c3ccccc3F)cc2[C@@H]2[C@@H](CCN2S(=O)(=O)c2ccc(F)cc2)[C@@H]1CO	53*	0	-1	-21
CO[C@H]1CN(C)C(=O)c2ccc(NC(=O)c3ccccc3)cc2OC[C@H](C)N(C(=O)CN(C)C)C[C@@H]1C	nt	0	nt	nt
CC(=O)c1cccc(NC(=S)NC2CCCCCCC2)c1	?	0	129*	13
COCC#Cc1ccc([C@@H]2[C@@H](CO)N3CCCCN(Cc4cccnc4)C[C@H]23)cc1	nt	0	2	nt
CCC(=O)N1CC(=O)N2[C@H](CO)[C@H](c3ccc(C#Cc4cccc(OC)c4)cc3)[C@@H]2C1	7	0	nt	nt
CN1C(=O)c2cc(NC(=O)c3ccccc3Cl)ccc2OC[C@@H]2O[C@H](CC(=O)NCC(F)(F)F)CC[C@@H]21	6	0	-3	-5
C[C@@H]1CCCCO[C@H](CN(C)C)[C@H](C)CN([C@H](C)CO)C(=O)c2cc(NC(=O)Nc3cccc4ccccc34)ccc2O1	74*	0	5	-349
O=C(NCc1ccco1)C(c1ccc(F)cc1)N(CC1CCCO1)C(=O)Cn1nnc2ccccc21 (stereo unspecified)	nt	nt	5	89*
O=C1c2ccccc2[C@@H]2C[C@@H](O)[C@H](Nc3cccc4ccccc34)CCN12	26*	0	1	6
CO[C@H]1CN(C)C(=O)c2cc(NS(C)(=O)=O)ccc2OC[C@@H](C)N(C(=O)C2CCC2)C[C@H]1C	13	0	0	6
Cc1noc(C)c1NC(=O)N(C)C[C@@H]1Oc2ccc(NC(=O)NC(C)C)cc2C(=O)N([C@H](C)CO)C[C@@H]1C	1	0	-4	10
C[C@@H]1CN([C@H](C)CO)S(=O)(=O)c2ccc(C#Cc3ccccc3)cc2O[C@H]1CN(C)C(=O)CN(C)C	24*	0	10	-5
CCNC(=O)C[C@H]1CC[C@H]2[C@@H](COc3ccc(NC(=O)Nc4cccc(OC)c4)cc3C(=O)N2C)O1	-4	0	-2	24
C[C@@H]1CCCCO[C@@H](CN(C)C(=O)Nc2cccc3ccccc23)[C@@H](C)CN([C@H](C)CO)C(=O)c2cc(NS(=O)(=O)c3ccc(F)cc3)ccc2O1	?	1	8	nt
COc1ccccc1NS(=O)(=O)c1ccc(OC)c(OC)c1	nt	nt	-1	22
C[C@H]1CN([C@@H](C)CO)C(=O)Cc2cc(NC(=O)c3ccncc3)ccc2O[C@@H]1CN(C)S(=O)(=O)c1cccs1	-3	-1	-2	-17
Cc1noc(C)c1S(=O)(=O)Nc1ccc2c(c1)C(=O)N([C@@H](C)CO)C[C@H](C)[C@H](CN(C)C(=O)C1CCCCC1)OCCCC[C@@H](C)O2	-10	0	5	nt
Cc1nnc(N2CCN(c3ccccc3)CC2)[nH]c1=O	nt	nt	0	98*
C[C@@H]1CN([C@@H](C)CO)S(=O)(=O)c2ccc(C#CCN(C)C)cc2O[C@@H]1CN(C)C(=O)C1CCC1	17	0	1	13
O=S1(=O)CCN2C(c3ccco3)=CSC2=N1	nt	nt	1	104*
O=C(COC(=O)CNC(=O)c1ccc(Br)o1)Nc1ccc2c(c1)OCCO2	nt	nt	2	141*
CC(C)NC(=O)N(C)C[C@H]1OCCCC[C@H](C)Oc2ccc(NC(=O)Cc3ccccc3)cc2C(=O)N([C@@H](C)CO)C[C@H]1C	8	0	0	nt
